The nature of test [1]: S. cerevisiae growth inhibition in permissive medium (OD615), pilot counter-assay for S. cerevisiae lifespan shortening project, permissive growth control (AID 705;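 active = growth inhibition above 25% in both replicates, a cutoff set 3 SD above the mean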). Conditions: OD615, 24 h, at 10 µM, active compounds read high. The procedure, abridged:
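System: S. cerevisiae with engineered DeaD lifespan system / Measured by: absorbance (optical density) at 615 nm / Read-out: reduction in yeast growth (OD615) / Times: 4 h cell pre-growth, 24 h exposure at 30 °C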

A short description of test [2]: S. cerevisiae growth inhibition in restrictive medium, OD615, pilot screen, restrictive growth control, yeast lifespan reduction project (AID 706;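 active = growth inhibition above a set limit, 3 SD over mean compound inhibition, in both replicates, cut at about 43% in these data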;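 note: modified DeaD lifespan yeast strain shifted to restrictive glucose medium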). Conditions: OD615, 48 h, at 10 µM, active compounds read high. The procedure, abridged:
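System: Engineered S. cerevisiae DeaD strain | Buffer or medium: Glucose-based CSMM-D restrictive medium | Schedule: 4 h pre-incubation, 48 h exposure at 30 °C | Technique: Optical density at 615 nm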

A short description of test [3]: doxorubicin toxicity protection in MRP-1 cells – H69AR cells, CellTiter-Glo, duplicate, MRP-1 activator project, pilot screen (AID 807).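 Note: compound pretreatment 18-22 h then 72 h combined with doxorubicin; 0% = doxorubicin alone and 100% = vehicle without doxorubicin.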 Conditions: H69AR viability with doxorubicin, CellTiter-Glo luminescence; at 10 µM; active compounds read high. In general terms: ATP-based viability assays read luminescence as a measure of living cells.
Test [4] in a line: viability of HCT116 without oncogenic beta-catenin – human colon tumor cells, pilot screen (AID 823;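 active = cell viability at or below a set limit in both duplicate runs, the limit being the all-compound median minus 4 SD, cut at about 23% in these data, passing the limit was not always enough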;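 note: 0% = wells killed by 20 µM Hyamine and 100% = untreated DMSO cell wells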). Conditions: HCT116 beta-catenin knockout viability, CellTiter-Glo, 60 h; at 10 µM; active compounds read low.
The nature of test [5]: viability of PTEN-null HCT116 cells – cell-based, HCT116 clonal line, CellTiter-Glo, pilot screen (AID 824;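 active = viability at or below 27.92% in each of two runs, the all-compound median minus 4 SD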;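 note: 0% = 20 µM Hyamine control and 100% = vehicle cell control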). To be noted: HCT116 PTEN-deleted viability, 60 h, at 10 µM, active compounds read low.
The nature of test [6]: RAM pathway blockade in budding yeast – dse1pr::URA3 reporter, 5-FOA selection, pilot screen (AID 869;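 active = inhibition over a set limit, the all-compound mean plus 3 SD, in both replicate runs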;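 note: 0% = DMSO wells with no growth and 100% = 10 µM 1-NA-PP1 with full growth; RAM network block rescues cells from 5-FOA so hits raise OD615 growth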). Conditions: S. cerevisiae dse1pr::URA3 5-FOA growth, OD615, 2 d; at 10 µM; active compounds read high; strain carries analog-sensitive mutant Cbk1 kinase.
A short description of test [7]: RAM signaling pathway blockade in yeast – S. cerevisiae, Pdr1DBD-CYC8 efflux-inhibited sensitized strain, primary screen (AID 1298;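 active = RAM network inhibition above 8.4% in each of two replicates, 3 SD over the compound average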;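 note: 0% = DMSO untreated cells without growth and 100% = 10 µM 1-NA-PP1 full growth; higher means more yeast growth rescued from 5-FOA killing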). Conditions: S. cerevisiae cbk1-as DSE1-URA3 strain, 5-FOA growth OD615, 2 d; at 50 µM; active compounds read high.

Unmarked numbers belong to inactive results. Results filed as inconclusive are left out. Calls of active or inactive are those of the source.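 Rule for the calls, unless noted: active = viability increase at or above a cutoff of the median across tested compounds plus 3 SD (cut at about 8.5% in these data, passing the limit was not always enough); inconclusive = some gains above the cutoff, reason not given; inactive = the rest.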

Take `COc1ccc(-c2c(C)oc3c(CN4CCCCC4C)c(O)ccc3c2=O)cc1OC` (stereo not drawn): the figures for the growth inhibition in test [1] and in test [2] were -13.7% and -7.48%, respectively. In addition, in test [3], the viability increase is -9.18%. Also, the viability (as a rule, a read-out of living cells in per cent, often relative to untreated cells) in test [4] was 103%; in test [5] it was 97.5%. Further, the inhibition (as a rule, the change of the read-out against control, counted positive when it falls) in test [6] is 1.71%. Moreover, in test [7], the RAM network inhibition is 4.01%.
As for `CCOC(=O)N1CCC(NC(=O)Cn2nc(Cc3ccncc3)c3ccccc3c2=O)CC1`, the growth inhibition was -6.68% in test [1] and 3.71% in test [2]. In addition, the viability increase in test [3] was -0.79%. Further, the figures for the viability in test [4] and in test [5] were 94% and 95.7%, respectively. In addition, the inhibition in test [6] is -0.58%. Further, the RAM network inhibition in test [7] is 0.52%.
On to `Cc1ccc(S(=O)(=O)Nc2ccc3nc(N)sc3c2)cc1`, for which the growth inhibition is 6.55% in test [1] and 13.4% in test [2]. Moreover, in test [3], the viability increase is -4.39%. In addition, the viability in test [4] was 82.6%; in test [5], 85.5%. For the same compound, the inhibition in test [6] was 0.19%. The RAM network inhibition in test [7] was 2.92%.
Take `CCOC(=O)N1CCN(C(=O)Cn2ncc3ccccc32)CC1`: the growth inhibition in test [1] was -14.3%; in test [2], -4.71%. For the same compound, in test [3], the viability increase is -1.62%. The viability in test [4] is 105%; in test [5] it was 89.4%. Further, the inhibition in test [6] is 3.38%. The RAM network inhibition in test [7] is 2.51%.
For `Cc1onc(-c2ccccc2Cl)c1C(=O)Nc1ccccc1C(N)=O`, the growth inhibition was -9.31% in test [1] and -29.5% in test [2]. The viability increase in test [3] was -3.08%. Further, the viability was 90.2% in test [4] and 85.5% in test [5]. Moreover, in test [6], the inhibition is 0.895%. Moreover, the RAM network inhibition in test [7] is 0.67%.
Turning to `COc1ccc(N2CC(C(=O)NC3CC(C)(C)NC(C)(C)C3)CC2=O)cc1` (stereo not drawn), the values for the growth inhibition in test [1] and in test [2] were -9.42% and -4.41%, respectively. For the same compound, in test [3], the viability increase was 0.06%. Moreover, the viability in test [4] is 99.8%; in test [5], 104%. Further, in test [6], the inhibition was 0.515%. In addition, the RAM network inhibition in test [7] was 2.14%.
As to `O=C(Cn1cc2c(n1)CCCC2)Nc1cc(-c2cccc(Cl)c2)no1`, the growth inhibition in test [1] is 3.94%; in test [2], 3.73%. For the same compound, the viability increase in test [3] was 0.67%. Moreover, the viability in test [4] is 99.2%; in test [5], 87.2%. Besides, the inhibition in test [6] is 0.9%. Further, in test [7], the RAM network inhibition is 2.24%.
Turning to `CC1=C(C(=O)Nc2ccccc2)C(c2ccco2)C(C#N)=C(SCc2ccccc2)N1` (stereo not drawn), the growth inhibition was 9% in test [1] and 14.5% in test [2]. In test [3], the viability increase is -7.63%. Further, the viability was 11.8% (active) in test [4] and 9.06% (active) in test [5]. The inhibition in test [6] was 3.18%. The RAM network inhibition in test [7] is 3.38%.
Regarding `COc1ccccc1N1CCN(C(=O)CCc2ccc(S(=O)(=O)NC(C)C)cc2)CC1`, the growth inhibition in test [1] is -12.7%; in test [2], -19.8%. Also, the viability increase in test [3] is -2.97%. Further, the results for the viability in test [4] and in test [5] were 97.6% and 102%, respectively. The inhibition in test [6] is 0.85%. In addition, the RAM network inhibition in test [7] is 4.61%.
In the case of `CCCCCSc1nc2c(c(=O)[nH]c(=O)n2C)n1C(C)C`, the growth inhibition in test [1] is -8.31%; in test [2], -3.84%. For the same compound, the viability increase in test [3] is 1.12%. Further, the viability in test [4] is 89.5%; in test [5], 85.4%. In addition, in test [6], the inhibition is 1.3%. The RAM network inhibition in test [7] was 1.95%.
On to `O=C(CCn1c(=O)oc2ccccc21)Nc1cccc(Cl)c1`, for which the growth inhibition is -14.4% in test [1] and -11% in test [2]. In addition, the viability increase in test [3] is 0.42%. The viability in test [4] was 92.8%; in test [5], 96.4%. Moreover, the inhibition in test [6] was 2.17%. The RAM network inhibition in test [7] was 2.21%.
Turning to `CCCc1nnc(NC(=O)CCC(=O)O)s1`, the growth inhibition was -4.72% in test [1] and -1.89% in test [2]. Moreover, the viability increase in test [3] is -1.02%. For the same compound, the viability in test [4] is 92.8%; in test [5], 95.4%. The inhibition in test [6] was 0.765%. For the same compound, in test [7], the RAM network inhibition is 0%.
In the case of `COc1ccccc1S(=O)(=O)Cc1ccc(C(=O)NCCN(C)C)o1`, the growth inhibition in test [1] is -6.73%; in test [2], 5%. For the same compound, the viability increase in test [3] was -0.73%. Further, the viability in test [4] was 106%; in test [5] it was 98.2%. Further, in test [6], the inhibition was 1.9%. The RAM network inhibition in test [7] was 0.1%.
Consider `CCN1CCCC1CNC(=O)c1cc2c(-c3ccc(Cl)cc3)nn(C)c2s1` (stereo not drawn), for which the growth inhibition was -7.45% in test [1] and 10.1% in test [2]. For the same compound, in test [3], the viability increase is -8.33%. In addition, the values for the viability in test [4] and in test [5] were 2.03% (active) and 2.04% (active), respectively. Besides, the inhibition in test [6] is 1.31%. For the same compound, the RAM network inhibition in test [7] was 8.33%.
On to `Cc1cc(SCC(=O)c2ccccc2)n2nc(C)nc2n1`, for which the growth inhibition in test [1] is -12.2%; in test [2], 0.305%. Also, the viability increase in test [3] was -6.79%. Further, the values for the viability in test [4] and in test [5] were 89.8% and 87%, respectively. For the same compound, the inhibition in test [6] is 2.91%. Besides, the RAM network inhibition in test [7] is 2.67%.
As to `CCC(=O)NC(c1ccccc1)c1nc2ccccc2[nH]1` (stereo not drawn), the growth inhibition in test [1] is -12.9%; in test [2], -14.2%. Moreover, in test [3], the viability increase was -0.96%. Further, the viability in test [4] was 100%; in test [5], 97.4%. For the same compound, in test [6], the inhibition is 1.48%. Also, in test [7], the RAM network inhibition is 0.62%.
As to `Cc1ccc(-c2nc(CS(=O)(=O)CC(=O)NC3CCCCC3C)c(C)o2)cc1` (stereo not drawn), the growth inhibition in test [1] is -15.3%; in test [2], -32.8%. In addition, the viability increase in test [3] is -0.44%. For the same compound, the figures for the viability in test [4] and in test [5] were 93% and 87.4%, respectively. For the same compound, the inhibition in test [6] is 1.73%. In addition, in test [7], the RAM network inhibition was 7.21%.
As for `CC1CCCC(C)N1c1nnc(NC(=O)Cn2c(=O)oc3ccccc32)s1` (stereo not drawn), the growth inhibition in test [1] was -4.67%; in test [2], 9.9%. The viability increase in test [3] is 0.39%. Besides, the results for the viability in test [4] and in test [5] were 95.1% and 99.2%, respectively. Besides, in test [6], the inhibition was 1.85%. Also, the RAM network inhibition in test [7] is 3.6%.
For `CCN(CC)S(=O)(=O)c1ccc(C(=O)Nc2nnc(C(C)C)s2)cc1`, the growth inhibition in test [1] was -12.7%; in test [2] it was -1.79%. In addition, the viability increase in test [3] was 0.3%. Besides, the figures for the viability in test [4] and in test [5] were 104% and 95%, respectively. The inhibition in test [6] is 1.25%. In addition, in test [7], the RAM network inhibition was 4.27%.
On to `COC(=O)c1nc(NC(=O)C(C)(C)C)n[nH]1`, for which the growth inhibition in test [1] was -9.88%; in test [2], -18.8%. Also, the viability increase in test [3] was -3.77%. The values for the viability in test [4] and in test [5] were 92.7% and 89.8%, respectively. Also, the inhibition in test [6] was 2.06%. Further, the RAM network inhibition in test [7] is 0.47%.
With `CC1(C)CCCC2=C1CC1C(=O)N(O)C(=O)C1C2` (stereo not drawn), the figures for the growth inhibition in test [1] and in test [2] were -8.79% and -12.1%, respectively. Moreover, the viability increase in test [3] was -1.21%. Moreover, the viability in test [4] is 102%; in test [5] it was 87.8%. In test [6], the inhibition is 1.96%. Moreover, in test [7], the RAM network inhibition is 1.62%.
For `Cc1ccc(-c2nc(CS(=O)(=O)CC(=O)N3CCCCCC3)c(C)o2)cc1`, the growth inhibition in test [1] was -2.76%; in test [2] it was 0.63%. The viability increase in test [3] is -1.22%. The viability is 50% in test [4] and 70.6% in test [5]. In addition, the inhibition in test [6] was 0.26%. Further, the RAM network inhibition in test [7] is 4.22%.
`COc1ccc(Br)cc1S(=O)(=O)N(CC(=O)N1CCOCC1)c1ccccc1`: the results for the growth inhibition in test [1] and in test [2] were -2.82% and -7.74%, respectively. The viability increase in test [3] was -2.08%. The figures for the viability in test [4] and in test [5] were 98.1% and 98.6%, respectively. Also, the inhibition in test [6] is 2.6%. Also, in test [7], the RAM network inhibition is 3.62%.
Take `Cn1c(SCc2nc(-c3ccc(Cl)cc3)no2)nnc1-c1ccco1`: the figures for the growth inhibition in test [1] and in test [2] were -8.54% and -0.675%, respectively. In addition, the viability increase in test [3] was -2.85%. In addition, the viability is 90.6% in test [4] and 85.6% in test [5]. Besides, the inhibition in test [6] was 2.02%. Besides, the RAM network inhibition in test [7] is 6.31%.

The values are drawn from PubChem BioAssay.
